In brackets after ≈: the same amount, converted by molar mass.
Columns and labels:
[1] = tested on: Human immunodeficiency virus 1; test: Antiviral activity against HIV1 infected in human assessed as death rate constant of infected CD4 cells at 250 mg, po; format: functional
Summary of the method: (§1)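 Randomized, double-blind, placebo-controlled trial in HIV-infected adults (CD4 >200 cells/mm3, plasma viral load 5,000–250,000 copies/ml, off antiretrovirals ≥4 weeks), six per cohort, single oral dose. Plasma drug levels measured by LC-MS/MS; HIV RNA sampled to day 24. Parameters from a viral-dynamic model (Hill-type inhibition of new CD4 infection) fit per subject by maximum likelihood then Bayesian estimation; reported as mean (%CV).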

[2] = tested on: Homo sapiens; test: Distributional clearance in HIV1 infected human at 75 mg, po; format: ADME, organism-based; conditions: in vivo
Summary of the method: (§2)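 Single oral dose to HIV-infected adults, six per cohort; plasma sampled 0–48 h and days 3–24. Heparinized plasma, internal-standard spiked, acetonitrile-precipitated, assayed by reverse-phase LC-MS/MS (MRM 583.3→455.2); ranges 20.0–16,000 ng/ml (75 mg) or 100–60,000 ng/ml (150, 250 mg). Oral two-compartment linear model with absorption lag fit by maximum likelihood then Bayesian estimation.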

[3] = tested on: Human immunodeficiency virus 1; test: Antiviral activity against HIV1 infected in human assessed as maximum rate of viral replication measured as logarithmic viral copies at 250 mg, po; format: functional
Summary of the method: (§3)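 Randomized, double-blind, placebo-controlled trial; HIV-infected adults (CD4 >200 cells/mm3, plasma viral load 5,000–250,000 copies/ml, no antiretrovirals ≥4 weeks), six per cohort, single oral dose. Plasma HIV RNA sampled predose through day 24. Viral-dynamic model (uninfected/infected CD4, virus; Hill-type inhibition of new infection by plasma concentration) fit by maximum likelihood then Bayesian estimation, pharmacokinetic parameters held fixed.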

[4] = tested on: Human immunodeficiency virus 1; test: Antiviral activity against HIV1 infected in human assessed as rate at which virus infects CD4 cells at 75 mg, po; format: functional; summary of the method: as §3
[5] = Half life in HIV1 infected human at 250 mg, po; format: ADME, organism-based; conditions: in vivo; summary of the method: as §2
[6] = tested on: Homo sapiens; test: Toxicity in HIV1 infected human assessed as incidence of adverse effect at 75 to 250 mg, po; format: organism-based; conditions: in vivo
Summary of the method: (§4)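 Safety monitoring of HIV-infected adults given a single oral dose or placebo (randomized, double-blind, six per cohort), followed to day 24 for adverse events, serious adverse events and deaths.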

[7] = tested on: Human immunodeficiency virus 1; test: Antiviral activity against HIV1 infected in human assessed as number of new virions produced by infected CD4 cells at 250 mg, po; format: functional; summary of the method: as §3
[8] = tested on: Human immunodeficiency virus 1; test: Antiviral activity against HIV1 infected in human assessed as number of new virions produced by infected CD4 cell at 150 mg, po; format: functional; summary of the method: as §3
[9] = tested on: Human immunodeficiency virus 1; test: Antiviral activity against HIV1 infected in human assessed as growth/production of uninfected CD4 cells at 150 mg, po; format: functional; summary of the method: as §3
[10] = Apparent oral clearance in HIV1 infected human at 150 mg, po; format: ADME, organism-based; conditions: in vivo; summary of the method: as §2
[11] = tested on: Human immunodeficiency virus 1; test: Antiviral activity against HIV1 infected in human assessed as death rate constant of uninfected CD4 cells at 250 mg, po; format: functional; summary of the method: as §1
[12] = tested on: Human immunodeficiency virus 1; test: Antiviral activity against HIV1 infected in human assessed as number of new virions produced by infected CD4 cell at 75 mg, po; format: functional; summary of the method: as §3
[13] = tested on: Human immunodeficiency virus 1; test: Antiviral activity against HIV1 infected in human assessed as logarithmic reduction in HIV RNA copies at 75 mg, po relative to baseline; format: functional
Summary of the method: (§5)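 Randomized, double-blind, placebo-controlled single oral dose in HIV-infected adults (CD4 >200 cells/mm3, viral load 5,000–250,000 copies/ml, off therapy ≥4 weeks), six per cohort. Plasma HIV RNA at screening, predose, 6–48 h and days 3–24; maximum observed log10 drop from baseline per patient, averaged by dose, compared by ANOVA.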

[14] = Half life in po dosed human; format: ADME, organism-based; conditions: in vivo
[15] = tested on: Human immunodeficiency virus 1; test: Antiviral activity against HIV1 infected in human assessed as growth/production of uninfected CD4 cells at 250 mg, po; format: functional; summary of the method: as §3
[16] = tested on: Human immunodeficiency virus 1; test: Antiviral activity against HIV1 infected in human assessed as rate at which virus infects CD4 cells at 150 mg, po; format: functional; summary of the method: as §3
[17] = tested on: Human immunodeficiency virus 1; test: Antiviral activity against HIV1 infected in human assessed as logarithmic reduction in HIV RNA copies at 150 mg, po relative to baseline; format: functional; summary of the method: as §5
[18] = tested on: Homo sapiens; test: Tlag in HIV1 infected human at 250 mg, po; format: ADME, organism-based; conditions: in vivo; summary of the method: as §2
[19] = tested on: Human immunodeficiency virus 1; test: Antiviral activity against HIV1 assessed as inhibition of release of CA/p24 from CA-SP1/p25 at 37.8 nM by MAGI assay; format: functional; conditions: Human immunodeficiency virus 1, MAGI
[20] = tested on: Human immunodeficiency virus 1; test: Antiviral activity against HIV1 infected in human assessed as maximum rate of viral replication measured as logarithmic viral copies at 75 mg, po; format: functional; summary of the method: as §3
[21] = tested on: Human immunodeficiency virus 1; test: Antiviral activity against HIV1 infected in human assessed as logarithmic reduction in HIV RNA copies at 250 mg, po relative to baseline; format: functional; summary of the method: as §5
[22] = tested on: Human immunodeficiency virus 1; test: Antiviral activity against HIV1 infected in human assessed as rate at which virus infects CD4 cells at 250 mg, po; format: functional; summary of the method: as §3
[23] = tested on: Homo sapiens; test: Distributional clearance in HIV1 infected human at 250 mg, po; format: ADME, organism-based; conditions: in vivo; summary of the method: as §2
[24] = tested on: Human immunodeficiency virus 1; test: Antiviral activity against HIV1 infected in human assessed as inhibition of viral replication at 75 mg, po; format: functional, organism-based; summary of the method: as §3
[25] = tested on: Human immunodeficiency virus 1; test: Antiviral activity against HIV1 infected in human assessed as inhibition of viral replication at 150 mg, po; format: functional, organism-based; summary of the method: as §3
[26] = tested on: Homo sapiens; test: Toxicity in HIV1 infected human assessed as mortality at 75 to 250 mg, po; format: organism-based; conditions: in vivo; summary of the method: as §4
[27] = tested on: Human immunodeficiency virus 1; test: Antiviral activity against HIV1 infected in human assessed as inhibition of viral replication at 250 mg, po; format: functional, organism-based; summary of the method: as §3
[28] = tested on: Homo sapiens; test: Effect of CD4 cell count in HIV1 infected human at 250 mg, po after 10 days; format: functional
Summary of the method: (§6)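 CD4 cell count change from baseline 10 days after a single oral dose in HIV-infected adults (baseline CD4 >200 cells/mm3), six per cohort, placebo-controlled double-blind design; tested by dose and over time.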

[29] = tested on: Human immunodeficiency virus 1; test: Antiviral activity against HIV1 infected in human assessed as death rate constant of infected CD4 cells at 150 mg, po; format: functional; summary of the method: as §1
[30] = tested on: Human immunodeficiency virus 1; test: Antiviral activity against HIV1 infected in human assessed as growth/production of uninfected CD4 cells at 75 mg, po; format: functional; summary of the method: as §3
[31] = tested on: Human immunodeficiency virus 1; test: Antiviral activity against HIV1 infected in human assessed as maximum rate of viral replication measured as logarithmic viral copies at 150 mg, po; format: functional; summary of the method: as §3
[32] = tested on: Human immunodeficiency virus 1; test: Antiviral activity against HIV1 infected in human assessed as clearance rate of virions at 150 mg, po; format: functional; summary of the method: as §3
[33] = tested on: Plasma; test: Stability in human plasma; format: ADME, cell-free
[34] = tested on: Homo sapiens; test: Effect of CD4 cell count in HIV1 infected human at 75 mg, po after 10 days; format: functional; summary of the method: as §6
[35] = Apparent oral clearance in HIV1 infected human at 75 mg, po; format: ADME, organism-based; conditions: in vivo; summary of the method: as §2
[36] = tested on: Homo sapiens; test: Distributional clearance in HIV1 infected human at 150 mg, po; format: ADME, organism-based; conditions: in vivo; summary of the method: as §2
[37] = tested on: Human immunodeficiency virus 1; test: Antiviral activity against HIV1 infected in human assessed as death rate constant of infected CD4 cells at 75 mg, po; format: functional; summary of the method: as §1
[38] = tested on: Human immunodeficiency virus 1; test: Antiviral activity against HIV1 infected in human assessed as clearance rate of virions at 250 mg, po; format: functional; summary of the method: as §3
[39] = Apparent oral clearance in HIV1 infected human at 250 mg, po; format: ADME, organism-based; conditions: in vivo; summary of the method: as §2
[40] = tested on: Homo sapiens; test: Effect of CD4 cell count in HIV1 infected human at 150 mg, po after 10 days; format: functional; summary of the method: as §6
[41] = tested on: Homo sapiens; test: Tlag in HIV1 infected human at 150 mg, po; format: ADME, organism-based; conditions: in vivo; summary of the method: as §2
[42] = Half life in HIV1 infected human at 150 mg, po; format: ADME, organism-based; conditions: in vivo; summary of the method: as §2
[43] = tested on: Homo sapiens; test: Tlag in HIV1 infected human at 75 mg, po; format: ADME, organism-based; conditions: in vivo; summary of the method: as §2
[44] = Half life in HIV1 infected human at 75 mg, po; format: ADME, organism-based; conditions: in vivo; summary of the method: as §2
[45] = tested on: Human immunodeficiency virus 1; test: Antiviral activity against HIV1 infected in human assessed as clearance rate of virions at 75 mg, po; format: functional; summary of the method: as §3
[46] = tested on: Human immunodeficiency virus 1; test: Antiviral activity against HIV1 infected in human assessed as death rate constant of uninfected CD4 cells at 150 mg, po; format: functional; summary of the method: as §1
[47] = tested on: Human immunodeficiency virus 1; test: Antiviral activity against HIV1 infected in human assessed as death rate constant of uninfected CD4 cells at 75 mg, po; format: functional; summary of the method: as §1

`C=C(C)[C@@H]1CC[C@]2(C(=O)O)CC[C@]3(C)[C@H](CC[C@@H]4[C@@]5(C)CC[C@H](OC(=O)CC(C)(C)C(=O)O)C(C)(C)[C@@H]5CC[C@]43C)[C@@H]12` [BEVIRIMAT] showed an Activity [1] of 0.007 h⁻¹, a CLd [2] of 0.48 L/h and an Activity [3] of 4.46 mL⁻¹. The Activity [4] was 0.14 h⁻¹, the half-life [5] was 62.1 h and the Activity [6] was “Non-toxic”. It also gave an Activity [7] of 80.2, an Activity [8] of 126 and an Activity [9] of 1340 mL/h. For the same compound, the CL/F [10] was 2.67 mL/min, the Activity [11] was 0.0016 h⁻¹ and the Activity [12] was 137.8. For the same compound, the Activity [13] was -0.14 mL⁻¹, the half-life [14] was 55 h and the Activity [15] was 1856.6 mL/h. The Activity [16] was 0.028 h⁻¹, the Activity [17] was -0.47 mL⁻¹ and the Tlag [18] was 0.15 h. It also gave an inhibition at 0.0378 µM [19] of 90%, an Activity [20] of 5.13 mL⁻¹ and an Activity [21] of -0.46 mL⁻¹. It also gave an Activity [22] of 0.0349 h⁻¹, a CLd [23] of 0.45 L/h and an EC50 [24] of 1.19 ng/mL (≈ 2.03 nM). For the same compound, the EC50 [25] was 0.35 ng/mL (≈ 0.598 nM), the Activity [26] was “Non-toxic” and the EC50 [27] was 0.55 ng/mL (≈ 0.94 nM). The Activity [28] was 104, the Activity [29] was 0.017 h⁻¹ and the Activity [30] was 320.7 mL/h. It also gave an Activity [31] of 4.59 mL⁻¹, an Activity [32] of 0.071 h⁻¹ and a Stability [33] of 95 days. It also gave an Activity [34] of -15, a CL/F [35] of 2.83 mL/min and a CLd [36] of 0.48 L/h. The Activity [37] was 0.013 h⁻¹, the Activity [38] was 0.024 h⁻¹ and the CL/F [39] was 2.83 mL/min. For the same compound, the Activity [40] was 121, the Tlag [41] was 0.2 h and the half-life [42] was 55.1 h. It also gave a Tlag [43] of 0.18 h, a half-life [44] of 63.9 h and an Activity [45] of 0.008 h⁻¹. For the same compound, the Activity [46] was 0.0012 h⁻¹ and the Activity [47] was 0.0031 h⁻¹.
